Results reported in ChEMBL document CHEMBL1151705, “Novel azalides derived from 16-membered macrolides. Part II: Isolation of the linear 9-formylcarboxylic acid and its sequential macrocyclization with an amino alcohol or an azidoamine” (2008).
Values after ≈ are worked out from the molar mass of the structure shown.

Tests used:
Type in all cases: functional
Haemophilus influenzae [1] = assay: Antimicrobial activity against drug-susceptible Haemophilus influenzae 1 after 20 hrs by agar dilution method; details: Haemophilus influenzae, 20 h; read-out: MIC
In short: (§1)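 Streptococci, H. influenzae and M. catarrhalis were precultured on blood agar plates. Suspensions of about 10⁶ CFU/ml were inoculated onto sensitivity disk agar supplemented with 5% horse blood and incubated at 37 °C for 20 h. MIC was read as the lowest drug concentration with no visible growth.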

Staphylococcus aureus [2] = assay: Antimicrobial activity against Staphylococcus aureus 6 expressing inducible ermB after 20 hrs by agar dilution method
In short: (§2)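 Agar dilution MIC. S. aureus seed culture was grown in sensitivity test broth. Cell suspension (about 10⁶ CFU/ml) was inoculated onto sensitivity disk agar with 5% horse blood and incubated at 37 °C for 20 h. MIC was the lowest drug concentration that prevented visible growth.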

Streptococcus pneumoniae [3] = assay: Antimicrobial activity against Streptococcus pneumoniae 10 expressing mefA after 20 hrs by agar dilution method; details: Streptococcus pneumoniae, 20 h; read-out: MIC; in short: as §1
Streptococcus pneumoniae [4] = assay: Antimicrobial activity against drug-susceptible Streptococcus pneumoniae DP1 Type1 after 20 hrs by agar dilution method; details: Streptococcus pneumoniae, 20 h; read-out: MIC; in short: as §1
Streptococcus pyogenes [5] = assay: Antimicrobial activity against drug-susceptible Streptococcus pyogenes 1 after 20 hrs by agar dilution method; details: Streptococcus pyogenes, 20 h; read-out: MIC; in short: as §1
Streptococcus pneumoniae [6] = assay: Antimicrobial activity against Streptococcus pneumoniae 7 expressing inducible ermB after 20 hrs by agar dilution method; details: Streptococcus pneumoniae, 20 h; read-out: MIC; in short: as §1
Staphylococcus aureus [7] = assay: Antimicrobial activity against drug-susceptible Staphylococcus aureus 2 after 20 hrs by agar dilution method; details: Staphylococcus aureus, 20 h; read-out: MIC; in short: as §2
Streptococcus pneumoniae [8] = assay: Antimicrobial activity against Streptococcus pneumoniae 8 expressing inducible ermB after 20 hrs by agar dilution method; details: Streptococcus pneumoniae, 20 h; read-out: MIC; in short: as §1
Staphylococcus aureus [9] = assay: Antimicrobial activity against Staphylococcus aureus 4 constitutively expressing ermA after 20 hrs by agar dilution method; in short: as §2
Streptococcus pneumoniae [10] = assay: Antimicrobial activity against Streptococcus pneumoniae 5 constitutively expressing ermB/mefA after 20 hrs by agar dilution method; details: Streptococcus pneumoniae, 20 h; read-out: MIC; in short: as §1
Haemophilus influenzae [11] = assay: Antimicrobial activity against drug-susceptible Haemophilus influenzae 2 after 20 hrs by agar dilution method; details: Haemophilus influenzae, 20 h; read-out: MIC; in short: as §1
Haemophilus influenzae [12] = assay: Antimicrobial activity against drug-susceptible Haemophilus influenzae 3 after 20 hrs by agar dilution method; details: Haemophilus influenzae, 20 h; read-out: MIC; in short: as §1
Streptococcus pyogenes [13] = assay: Antimicrobial activity against Streptococcus pyogenes 3 expressing mefA after 20 hrs by agar dilution method; details: Streptococcus pyogenes, 20 h; read-out: MIC; in short: as §1
Staphylococcus aureus [14] = assay: Antimicrobial activity against Staphylococcus aureus 5 expressing inducible ermB after 20 hrs by agar dilution method; details: Staphylococcus aureus, 20 h; read-out: MIC; in short: as §2
Staphylococcus aureus [15] = assay: Antimicrobial activity against drug-susceptible Staphylococcus aureus 3 after 20 hrs by agar dilution method; details: Staphylococcus aureus, 20 h; read-out: MIC; in short: as §2
Moraxella catarrhalis [16] = assay: Antimicrobial activity against drug-susceptible Moraxella catarrhalis 1 after 20 hrs by agar dilution method; details: Moraxella catarrhalis, 20 h; read-out: MIC; in short: as §1
Streptococcus pneumoniae [17] = assay: Antimicrobial activity against Streptococcus pneumoniae 9 expressing mefA after 20 hrs by agar dilution method; details: Streptococcus pneumoniae, 20 h; read-out: MIC; in short: as §1
Haemophilus influenzae [18] = assay: Antimicrobial activity against drug-susceptible Haemophilus influenzae 4 after 20 hrs by agar dilution method; details: Haemophilus influenzae, 20 h; read-out: MIC; in short: as §1
Streptococcus pyogenes [19] = assay: Antimicrobial activity against Streptococcus pyogenes 2 constitutively expressing ermB after 20 hrs by agar dilution method; in short: as §1
Staphylococcus aureus [20] = assay: Antimicrobial activity against drug-susceptible Staphylococcus aureus 209P JC-1 after 20 hrs by agar dilution method; details: Staphylococcus aureus, 209P, 20 h; read-out: MIC; in short: as §2
Streptococcus pneumoniae [21] = assay: Antimicrobial activity against drug-susceptible Streptococcus pneumoniae 2 after 20 hrs by agar dilution method; details: Streptococcus pneumoniae, 20 h; read-out: MIC; in short: as §1
Moraxella catarrhalis [22] = assay: Antimicrobial activity against drug-susceptible Moraxella catarrhalis 2 after 20 hrs by agar dilution method; details: Moraxella catarrhalis, 20 h; read-out: MIC; in short: as §1
Streptococcus pneumoniae [23] = assay: Antimicrobial activity against Streptococcus pneumoniae 6 constitutively expressing ermB after 20 hrs by agar dilution method; details: Streptococcus pneumoniae, 20 h; read-out: MIC; in short: as §1

Row | SMILES | MIC (Haemophilus influenzae [1]) | MIC (Staphylococcus aureus [2]) | MIC (Streptococcus pneumoniae [3]) | MIC (Streptococcus pneumoniae [4]) | MIC (Streptococcus pyogenes [5]) | MIC (Streptococcus pneumoniae [6]) | MIC (Staphylococcus aureus [7]) | MIC (Streptococcus pneumoniae [8]) | MIC (Staphylococcus aureus [9]) | MIC (Streptococcus pneumoniae [10]) | MIC (Haemophilus influenzae [11]) | MIC (Haemophilus influenzae [12]) | MIC (Streptococcus pyogenes [13]) | MIC (Staphylococcus aureus [14]) | MIC (Staphylococcus aureus [15]) | MIC (Moraxella catarrhalis [16]) | MIC (Streptococcus pneumoniae [17]) | MIC (Haemophilus influenzae [18]) | MIC (Streptococcus pyogenes [19]) | MIC (Staphylococcus aureus [20]) | other results
1 | CCOC(=O)[C@H]1[C@H](C)O[C@@H](O[C@H]2[C@H](N(C)C)[C@@H](O)[C@H](O[C@H]3[C@@H](CC=O)C[C@@H](C)[C@@H](OC(C)=O)CN(CCCCc4ccccc4)CCC[C@@H](C)OC(=O)C[C@@H](OC(=O)CC)[C@@H]3OC)O[C@@H]2C)C[C@@]1(C)OC(C)=O | > 128 µg/mL | 2 µg/mL (≈ 1.93 µM) | 0.13 µg/mL (≈ 0.126 µM) | 0.25 µg/mL (≈ 0.241 µM) | 0.25 µg/mL (≈ 0.241 µM) | 4 µg/mL (≈ 3.86 µM) | 2 µg/mL (≈ 1.93 µM) | 4 µg/mL (≈ 3.86 µM) | > 128 µg/mL | > 128 µg/mL | 4 µg/mL (≈ 3.86 µM) | > 128 µg/mL | 1 µg/mL (≈ 0.966 µM) | 1 µg/mL (≈ 0.966 µM) | 1 µg/mL (≈ 0.966 µM) | 1 µg/mL (≈ 0.966 µM) | 0.25 µg/mL (≈ 0.241 µM) | > 128 µg/mL | > 128 µg/mL | 0.5 µg/mL (≈ 0.483 µM) | MIC (Streptococcus pneumoniae [21]): 0.25 µg/mL (≈ 0.241 µM); MIC (Moraxella catarrhalis [22]): 2 µg/mL (≈ 1.93 µM); MIC (Streptococcus pneumoniae [23]): > 128 µg/mL
2 | CCC(=O)O[C@@H]1CC(=O)O[C@H](C)C/C=C/C=C/[C@H](OC(C)=O)[C@H](C)C[C@H](CC=O)[C@H](O[C@@H]2O[C@H](C)[C@@H](O[C@H]3C[C@@](C)(OC(C)=O)[C@@H](OC(=O)CC)[C@H](C)O3)[C@H](N(C)C)[C@H]2O)[C@H]1OC [MIOCAMYCIN] | 64 µg/mL (≈ 71.3 µM) | 1 µg/mL (≈ 1.11 µM) | 0.5 µg/mL (≈ 0.557 µM) | 0.25 µg/mL (≈ 0.278 µM) | 0.25 µg/mL (≈ 0.278 µM) | 64 µg/mL (≈ 71.3 µM) | 1 µg/mL (≈ 1.11 µM) | 128 µg/mL (≈ 143 µM) | > 128 µg/mL | > 128 µg/mL | 2 µg/mL (≈ 2.23 µM) | 32 µg/mL (≈ 35.6 µM) | 0.5 µg/mL (≈ 0.557 µM) | 0.5 µg/mL (≈ 0.557 µM) | 0.5 µg/mL (≈ 0.557 µM) | 1 µg/mL (≈ 1.11 µM) | 0.5 µg/mL (≈ 0.557 µM) | 16 µg/mL (≈ 17.8 µM) | > 128 µg/mL | 0.5 µg/mL (≈ 0.557 µM) | MIC (Streptococcus pneumoniae [21]): 0.5 µg/mL (≈ 0.557 µM); MIC (Moraxella catarrhalis [22]): 2 µg/mL (≈ 2.23 µM); MIC (Streptococcus pneumoniae [23]): > 128 µg/mL
3 | CCC(=O)O[C@@H]1CC(=O)NCCCN(CCCc2ccnc3ccccc23)C[C@H](O)[C@H](C)C[C@H](CC=O)[C@H](O[C@@H]2O[C@H](C)[C@@H](O)[C@H](N(C)C)[C@H]2O)[C@H]1OC | 64 µg/mL (≈ 84.3 µM) | 64 µg/mL (≈ 84.3 µM) | 32 µg/mL (≈ 42.2 µM) | 16 µg/mL (≈ 21.1 µM) | 16 µg/mL (≈ 21.1 µM) | > 128 µg/mL | 32 µg/mL (≈ 42.2 µM) | > 128 µg/mL | > 128 µg/mL | > 128 µg/mL | 8 µg/mL (≈ 10.5 µM) | 64 µg/mL (≈ 84.3 µM) | 128 µg/mL (≈ 169 µM) | 64 µg/mL (≈ 84.3 µM) | 64 µg/mL (≈ 84.3 µM) | 8 µg/mL (≈ 10.5 µM) | 32 µg/mL (≈ 42.2 µM) | 128 µg/mL (≈ 169 µM) | > 128 µg/mL | 64 µg/mL (≈ 84.3 µM) | MIC (Streptococcus pneumoniae [21]): 16 µg/mL (≈ 21.1 µM); MIC (Moraxella catarrhalis [22]): 8 µg/mL (≈ 10.5 µM); MIC (Streptococcus pneumoniae [23]): > 128 µg/mL

Stronger by MIC (Haemophilus influenzae [1]), values ahead:

Row | MIC (Haemophilus influenzae [1]) | MIC (Staphylococcus aureus [2]) | MIC (Streptococcus pneumoniae [3]) | MIC (Streptococcus pneumoniae [4]) | MIC (Streptococcus pyogenes [5]) | MIC (Streptococcus pneumoniae [6]) | MIC (Staphylococcus aureus [7]) | MIC (Streptococcus pneumoniae [8]) | MIC (Staphylococcus aureus [9]) | MIC (Streptococcus pneumoniae [10]) | MIC (Haemophilus influenzae [11]) | MIC (Haemophilus influenzae [12]) | MIC (Streptococcus pyogenes [13]) | MIC (Staphylococcus aureus [14]) | MIC (Staphylococcus aureus [15]) | MIC (Moraxella catarrhalis [16]) | MIC (Streptococcus pneumoniae [17]) | MIC (Haemophilus influenzae [18]) | MIC (Streptococcus pyogenes [19]) | MIC (Staphylococcus aureus [20]) | SMILES | other results
4 | 16 µg/mL (≈ 16.4 µM) | 1 µg/mL (≈ 1.02 µM) | 0.13 µg/mL (≈ 0.133 µM) | 0.13 µg/mL (≈ 0.133 µM) | 0.06 µg/mL (≈ 0.0613 µM) | 8 µg/mL (≈ 8.18 µM) | 1 µg/mL (≈ 1.02 µM) | 8 µg/mL (≈ 8.18 µM) | > 128 µg/mL | > 128 µg/mL | 1 µg/mL (≈ 1.02 µM) | 4 µg/mL (≈ 4.09 µM) | 0.25 µg/mL (≈ 0.256 µM) | 0.25 µg/mL (≈ 0.256 µM) | 0.5 µg/mL (≈ 0.511 µM) | 0.13 µg/mL (≈ 0.133 µM) | 0.13 µg/mL (≈ 0.133 µM) | 8 µg/mL (≈ 8.18 µM) | > 128 µg/mL | 0.25 µg/mL (≈ 0.256 µM) | CCOC(=O)[C@H]1[C@H](C)O[C@@H](O[C@H]2[C@H](N(C)C)[C@@H](O)[C@H](O[C@H]3[C@@H](CC=O)C[C@@H](C)[C@@H](O)CN(CCCCc4ccccc4)CCCCNC(=O)C[C@@H](OC(=O)CC)[C@@H]3OC)O[C@@H]2C)C[C@@]1(C)OC(C)=O | MIC (Streptococcus pneumoniae [21]): 0.25 µg/mL (≈ 0.256 µM); MIC (Moraxella catarrhalis [22]): 0.25 µg/mL (≈ 0.256 µM); MIC (Streptococcus pneumoniae [23]): > 128 µg/mL
5 | 16 µg/mL (≈ 16.7 µM) | 0.5 µg/mL (≈ 0.521 µM) | 0.13 µg/mL (≈ 0.136 µM) | 0.06 µg/mL (≈ 0.0626 µM) | 0.25 µg/mL (≈ 0.261 µM) | 16 µg/mL (≈ 16.7 µM) | 1 µg/mL (≈ 1.04 µM) | 16 µg/mL (≈ 16.7 µM) | > 128 µg/mL | > 128 µg/mL | 1 µg/mL (≈ 1.04 µM) | 4 µg/mL (≈ 4.17 µM) | 1 µg/mL (≈ 1.04 µM) | 0.5 µg/mL (≈ 0.521 µM) | 0.5 µg/mL (≈ 0.521 µM) | 2 µg/mL (≈ 2.09 µM) | 0.13 µg/mL (≈ 0.136 µM) | 8 µg/mL (≈ 8.34 µM) | > 128 µg/mL | 0.5 µg/mL (≈ 0.521 µM) | CCOC(=O)[C@H]1[C@H](C)O[C@@H](O[C@H]2[C@H](N(C)C)[C@@H](O)[C@H](O[C@H]3[C@@H](CC=O)C[C@@H](C)[C@@H](O)CN(CCCc4ccnc5ccccc45)CCCNC(=O)C[C@@H](OC(=O)CC)[C@@H]3OC)O[C@@H]2C)C[C@@]1(C)O | MIC (Streptococcus pneumoniae [21]): 0.13 µg/mL (≈ 0.136 µM); MIC (Moraxella catarrhalis [22]): 1 µg/mL (≈ 1.04 µM); MIC (Streptococcus pneumoniae [23]): > 128 µg/mL
